Published values from different studies.
Protocols differ between the studies behind these lines.

Cc1ccc(S(=O)(=O)n2cc3c4c2C(=O)C(NCc2ccc(Cl)cc2)=CC4=NCC3)cc1  Cmax (rat, plasma; intravenous, 5 mg/kg, single dose): 1.24 µg/mL
CC[C@H](C)[C@H](NC(=O)[C@H](Cc1ccccc1)NC(=O)[C@H](CCC(=O)O)NC(=O)[C@H](CCCNC(=N)N)NC(=O)[C@H](C)NC(=O)[C@H](C)NC(=O)[C@H](CCC(N)=O)NC(=O)[C@H](CCC(=O)O)NC(=O)[C@H](CCC(=O)O)NC(=O)[C@H](CC(C)C)NC(=O)[C@H](Cc1ccc(O)cc1)NC(=O)[C@H](CO)NC(=O)[C@H](CO)NC(=O)[C@@H](NC(=O)[C@H](CC(=O)O)NC(=O)[C@H](CO)NC(=O)[C@@H](NC(=O)[C@H](Cc1ccccc1)NC(=O)[C@@H](NC(=O)CNC(=O)[C@H](CCC(=O)O)NC(=O)[C@H](C)NC(=O)CCc1c[nH]cn1)[C@@H](C)O)[C@@H](C)O)C(C)C)C(=O)N[C@@H](C)C(=O)N[C@@H](Cc1c[nH]c2ccccc12)C(=O)N[C@@H](CC(C)C)C(=O)N[C@H](C(=O)N[C@@H](CCCNC(=N)N)C(=O)NCC(=O)N[C@@H](CCCNC(=N)N)C(=O)N[C@@H](CCCCNC(=O)COCCOCCNC(=O)COCCOCCNC(=O)CC[C@H](NC(=O)CCCCCCCCCCCCCCCCC(=O)O)C(=O)O)C(=O)O)C(C)C  Cmax (rat, plasma; subcutaneous, 20 nmol/kg): 0.0642 µM
CNCc1cc(-c2ccccc2F)n(S(=O)(=O)c2cccnc2)c1  Cmax (Sprague-Dawley rat, plasma; oral, 10 mg/kg): 0.245 µg/mL
O=C(Nc1cc(F)c(F)c(F)c1)c1ccc(F)c(S(=O)(=O)NCc2cccc(B(O)O)c2)c1  Cmax (male Sprague-Dawley rat, plasma; oral, 20 mg/kg): 0.0463 µg/mL
CC(C)OC(=O)NC1CCN(Cc2cc(Cl)c3cccnc3c2O)CC1  Cmax (rat, blood; intraperitoneal, 30 mg/kg): 0.2 µM
O=C1N(Cc2ccccc2Cl)c2ccccc2C12NN=C(c1ccccc1)S2 (stereo not shown)  Cmax (Sprague-Dawley rat, plasma; oral, 40 mg/kg): 1.19 µg/mL
CCOC(=O)[C@@]12C[C@@H]1[C@@H](n1ccc3c(NC)nc(C#Cc4ccc(Cl)s4)nc31)[C@H](O)[C@@H]2O  Cmax (male Sprague-Dawley rat, plasma; oral, 1 mg/kg): 0.00997 µg/mL
COCc1nn(Cc2ccc(Cn3ccccc3=O)cc2)cc1C(=O)NCc1nccc(OC)c1C  Cmax (male Sprague-Dawley rat, plasma; oral, 10 mg/kg): 1.02 µg/mL
COc1cc(/C=C/C(=O)CC(=O)/C=C/c2ccc(O)c(OC)c2)ccc1O  Cmax (male Sprague-Dawley rat, plasma; oral, 100 mg/kg): 0.00599 µg/mL
COc1cc2c3c(n(CCCN4CCOCC4)c(=O)c2cc1OC)-c1cc2c(cc1C3=O)OCO2  Cmax (male Fischer 344 rat, plasma; intravenous, 12 mg/m², single dose): 0.406 µg/mL
C=CC(=O)N1CC2CC(n3nc(-c4ccc(C(=O)Nc5ccccn5)cc4)c4c(N)ncnc43)CC2C1 (stereo not shown)  Cmax (male Wistar rat, plasma; oral, 300 mg/kg): 6.14 µg/mL
COc1nc(-c2cc(C)c(N[C@@H](C)c3cc(F)cc(F)c3)nn2)ccc1-n1cnc(C)c1  Cmax (male Sprague-Dawley rat, plasma; intravenous, 1 mg/kg, single dose): 3.57 µg/mL
N#Cc1[nH]nnc1-c1csc(-c2ccc(Cl)cc2)n1  Cmax (male Sprague-Dawley rat, plasma; oral, 10 mg/kg): 5.23 µg/mL
CCc1cc(C(=O)NC)c2nccc(N3CCc4c(cc(Cn5ccnc5)cc4-c4cn(C)nc4C(F)(F)F)C3=O)c2c1  Cmax (male Sprague-Dawley rat, plasma; oral, 100 mg/kg, single dose): 10.1 µg/mL
Cl.Clc1ccc2c(c1)nc(N1CCNCC1)n2Cc1ccccc1  Cmax (rat, plasma; oral, 5 mg/kg): 0.8 µM
CNCc1cc(-c2ccccc2F)n(S(=O)(=O)c2cccnc2)c1  Cmax (male Sprague-Dawley rat, plasma; oral, 10 mg/kg): 0.14 µg/mL
